Series [1] is described as follows: Tmax in mouse at 1 mg/kg, iv. The note with it: in vivo. It counts as ADME, organism-based.
Series [2] has as its target T1, Protein cereblon/Tyrosine-protein kinase BTK (Homo sapiens, UniProt Q06187+Q96SW2). Briefly: Protac activity at CRBN/BTK in human NAMALWA cells assessed as induction of BTK protein degradation incubated for 24 hrs by immunoblotting method relative to control. It counts as cell-based. The note with it: NAMALVA. The method, boiled down:
(§1)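 NAMALWA cells were grown in RPMI 1640 with 10% FBS, streptomycin and penicillin at 37 °C, 5% CO2. 2 × 10^6 cells per concentration were treated 24 h, rinsed in cold PBS, and lysed in Tris pH 8.0/deoxycholate/Triton X-100 with protease and phosphatase inhibitors.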
Target sequence in this assay (Q06187 2-659 limits assumed): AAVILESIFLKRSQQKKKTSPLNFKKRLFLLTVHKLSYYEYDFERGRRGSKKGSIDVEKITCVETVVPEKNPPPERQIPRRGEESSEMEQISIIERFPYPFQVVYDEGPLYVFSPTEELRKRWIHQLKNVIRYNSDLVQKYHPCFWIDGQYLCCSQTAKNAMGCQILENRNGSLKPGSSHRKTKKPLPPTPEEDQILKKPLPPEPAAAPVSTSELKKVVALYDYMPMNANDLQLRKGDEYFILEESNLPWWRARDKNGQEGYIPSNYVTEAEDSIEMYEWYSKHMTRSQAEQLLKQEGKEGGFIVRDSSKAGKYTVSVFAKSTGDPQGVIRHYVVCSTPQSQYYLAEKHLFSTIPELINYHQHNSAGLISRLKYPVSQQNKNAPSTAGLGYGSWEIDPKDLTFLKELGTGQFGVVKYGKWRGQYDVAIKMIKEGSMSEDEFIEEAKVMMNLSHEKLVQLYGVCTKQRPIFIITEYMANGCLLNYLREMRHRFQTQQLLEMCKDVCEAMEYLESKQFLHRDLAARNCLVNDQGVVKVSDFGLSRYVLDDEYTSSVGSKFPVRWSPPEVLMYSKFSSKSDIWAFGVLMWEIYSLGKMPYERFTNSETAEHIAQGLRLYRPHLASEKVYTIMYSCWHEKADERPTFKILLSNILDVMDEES
Target sequence in this assay (Q96SW2 whole entry partner): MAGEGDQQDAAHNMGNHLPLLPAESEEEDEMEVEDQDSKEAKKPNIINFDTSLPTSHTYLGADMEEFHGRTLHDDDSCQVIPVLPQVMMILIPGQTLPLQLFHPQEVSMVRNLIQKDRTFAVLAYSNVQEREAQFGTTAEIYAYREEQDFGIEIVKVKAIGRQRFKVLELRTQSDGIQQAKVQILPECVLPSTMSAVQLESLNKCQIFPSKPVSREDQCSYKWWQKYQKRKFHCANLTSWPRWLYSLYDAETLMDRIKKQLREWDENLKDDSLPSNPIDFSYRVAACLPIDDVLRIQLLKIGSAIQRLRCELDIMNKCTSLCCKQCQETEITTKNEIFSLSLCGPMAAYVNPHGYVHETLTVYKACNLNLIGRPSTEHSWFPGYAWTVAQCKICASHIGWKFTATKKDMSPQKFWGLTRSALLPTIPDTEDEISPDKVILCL

Series [3] deals with T1, Protein cereblon/Tyrosine-protein kinase BTK. In words: Protac activity at CRBN/BTK in human NAMALWA cells assessed as induction of BTK protein degradation incubated for 24 hrs by immunoblotting method. It counts as cell-based. The note with it: namalva. The method, boiled down: as §1
Target sequence in this assay (Q06187 whole entry): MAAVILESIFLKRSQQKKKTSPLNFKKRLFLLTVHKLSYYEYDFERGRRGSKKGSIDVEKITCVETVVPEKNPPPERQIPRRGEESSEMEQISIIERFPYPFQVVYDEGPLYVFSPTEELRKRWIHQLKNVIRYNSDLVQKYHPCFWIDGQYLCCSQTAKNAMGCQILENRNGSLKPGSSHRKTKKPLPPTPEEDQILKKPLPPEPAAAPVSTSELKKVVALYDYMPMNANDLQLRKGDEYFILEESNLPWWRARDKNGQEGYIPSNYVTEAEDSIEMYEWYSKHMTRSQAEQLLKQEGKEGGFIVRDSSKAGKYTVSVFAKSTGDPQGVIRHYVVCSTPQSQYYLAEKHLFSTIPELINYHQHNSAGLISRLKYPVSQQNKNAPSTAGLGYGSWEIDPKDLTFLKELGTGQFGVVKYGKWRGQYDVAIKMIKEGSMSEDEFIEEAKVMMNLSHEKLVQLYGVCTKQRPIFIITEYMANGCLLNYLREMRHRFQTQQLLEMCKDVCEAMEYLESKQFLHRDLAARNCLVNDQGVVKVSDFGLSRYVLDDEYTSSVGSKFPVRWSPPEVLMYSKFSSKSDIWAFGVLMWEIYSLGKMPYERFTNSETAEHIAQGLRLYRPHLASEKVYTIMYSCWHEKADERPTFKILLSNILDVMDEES
Target sequence in this assay (Q96SW2 whole entry): as the sequence (Q96SW2 whole entry partner) above
The nature of series [4]: AUClast in mouse at 1 mg/kg, iv. The settings on record: in vivo. It counts as ADME, organism-based. Set-up: dose 1 mg/kg, time 0 - last, route intravenous.
Series [5] deals with T2, von Hippel-Lindau disease tumor suppressor/Tyrosine-protein kinase BTK (Homo sapiens, UniProt Q06187+P40337). In words: Protac activity at VHL/BTK in human NAMALWA cells assessed as induction of BTK protein degradation incubated for 24 hrs by immunoblotting method. The settings on record: namalva. It counts as cell-based. The method, boiled down: as §1
Target sequence in this assay (Q06187 whole entry): as the sequence (Q06187 whole entry) above
Target sequence in this assay (P40337 whole entry): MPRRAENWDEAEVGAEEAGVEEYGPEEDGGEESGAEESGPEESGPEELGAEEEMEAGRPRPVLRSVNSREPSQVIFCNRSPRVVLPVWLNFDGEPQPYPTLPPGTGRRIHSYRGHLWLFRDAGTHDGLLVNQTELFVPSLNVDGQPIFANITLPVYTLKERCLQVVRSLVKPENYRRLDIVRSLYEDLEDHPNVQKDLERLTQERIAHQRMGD
For series [6], the target named is T2, von Hippel-Lindau disease tumor suppressor/Tyrosine-protein kinase BTK. In words: Protac activity at VHL/BTK in human NAMALWA cells assessed as induction of BTK protein degradation incubated for 24 hrs by immunoblotting method relative to control. It counts as cell-based. The settings on record: NAMALVA. The method, boiled down:
as §1
Target sequence in this assay (P40337 whole entry partner): as the sequence (P40337 whole entry) above
Target sequence in this assay (Q06187 2-659 limits assumed): as the sequence (Q06187 2-659 limits assumed) above

This is an account of results in ChEMBL document CHEMBL4610031, “Design, synthesis and biological evaluation of Proteolysis Targeting Chimeras (PROTACs) as a BTK degraders with improved pharmacokinetic properties” (Bioorg Med Chem Lett, 2020).

The structures appear in SMILES notation. Some results are limits rather than exact numbers.

As to `Nc1ncnc2c1c(-c1ccc(Oc3ccccc3)cc1)nn2C1CCN(CCOCCOCCOc2ccc3c(c2)C(=O)N(C2CCC(=O)NC2=O)C3=O)CC1` (configuration not stated), the Tmax in series [1] is 1.98 min. Also, the maximum response (Emax) in series [2] turned out to be 91%. The 50% degradation concentration (DC50) in series [3] turned out to be 8.3 nM. This compound also had an AUClast in series [4] of 166 ng·h/mL.

For the compound `Cc1ncsc1-c1ccc(CNC(=O)[C@@H]2C[C@@H](O)CN2C(=O)[C@@H](NC(=O)COCCOCCN2CCC(n3nc(-c4ccc(Oc5ccccc5)cc4)c4c(N)ncnc43)CC2)C(C)(C)C)cc1`, the DC50 in series [5] came to 374 nM. Also, the maximum response (Emax) in series [6] came to 49%.

On to `Nc1ncnc2c1c(-c1ccc(Oc3ccccc3)cc1)nn2C1CCN(CCOCCOCC(=O)Nc2ccc3c(c2)C(=O)N(C2CCC(=O)NC2=O)C3=O)CC1` (configuration not stated), for which the Tmax in series [1] stood at 1.98 min. In addition, the maximal response (Emax) in series [2] stood at 99%. In addition, the 50% degradation concentration (DC50) in series [3] stood at 6.2 nM. This compound also registered an AUClast in series [4] of 10.2 ng·h/mL.

Turning to `Cc1ncsc1-c1ccc(CNC(=O)[C@@H]2C[C@@H](O)CN2C(=O)[C@H](C(C)C)N2Cc3ccccc3C2=O)c(OCCCOCCC(=O)N2CCC(n3nc(-c4ccc(Oc5ccccc5)cc4)c4c(N)ncnc43)CC2)c1`, the 50% degradation concentration (DC50) in series [5] was above 1000 nM.

On to `Cc1ncsc1-c1ccc(CNC(=O)[C@@H]2C[C@@H](O)CN2C(=O)[C@H](C(C)C)N2Cc3ccccc3C2=O)c(OCCCCOCCCCN2CCC(n3nc(-c4ccc(Oc5ccccc5)cc4)c4c(N)ncnc43)CC2)c1`, for which the DC50 in series [5] was 162 nM. In addition, in series [6], the Emax came out at 50%.

Consider `Nc1ncnc2c1c(-c1ccc(Oc3ccccc3)cc1)nn2C1CCN(CCOCCOCCOc2ccc3c(c2)CN(C2CCC(=O)NC2=O)C3=O)CC1` (configuration not stated), for which, in series [1], the Tmax is 1.98 min. Besides, the Emax in series [2] was found to be 95%. In series [3], the DC50 is 7.9 nM. Also, the AUClast in series [4] was determined as 405 ng·h/mL.
